Test results: ChEMBL document CHEMBL4765426, “Design, synthesis and in vitro anti-influenza A virus evaluation of novel quinazoline derivatives containing S-acetamide and NH-acetamide moieties at C-4” (Eur J Med Chem, 2020)
Calls of active or inactive are those of the source.

Columns and labels:
Influenza A virus [1] = assay: Antiviral activity against Influenza A virus A/WSN/33(H1N1) infected in HEK293T-Gluc cells assessed as inhibition of virus infection at 10 uM pretreated for 2 hrs followed by viral infection and measured after 24 hrs by Gaussia luciferase reporter gene assay; type: functional; conditions: A/WSN/1933(H1N1), HEK-293T, time 26 hrs
Summary of the method: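 A single-concentration screen at 10 μM was run against A/WSN/33 (H1N1) in HEK293T-Gluc reporter cells. These cells carry a stably transfected pLenti6-Gluc construct expressing negative-strand Gaussia luciferase RNA that is converted to positive strand upon infection. Inhibition ratio of infection was read from Gluc activity.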

Influenza A virus [2] = assay: Antiviral activity against Influenza A virus A/WSN/33(H1N1) infected in HEK293T-Gluc cells pretreated for 2 hrs followed by viral infection and measured after 24 hrs by Gaussia luciferase reporter gene assay; type: functional, organism-based; conditions: A/WSN/1933(H1N1), HEK-293T
Summary of the method: (§1)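 Reporter cells were HEK293T cells stably transfected with pLenti6-Gluc, which constitutively expresses negative-strand Gaussia luciferase RNA that becomes positive-strand on IAV infection. Cells were infected with A/WSN/33 or A/PR/8/1934 (H1N1). Antiviral activity was read as Gluc signal, and IC50 values were derived. Ribavirin served as positive control.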

[3] = Cytotoxicity against human HEK293T cells assessed as reduction in cell viability after 48 hrs by CCK8 assay; type: cell-based, HEK-293T
[4] = Selectivity index, ratio of CC50 for human HEK293T cells to IC50 for Influenza A virus A/WSN/33(H1N1) infected in HEK293T-Gluc cells; type: toxicity, cell-based; conditions: read-out: Ratio CC50/IC50
[5] = Cytotoxicity against human A549 cells assessed as reduction in cell viability after 48 hrs by CCK8 assay; type: cell-based
Influenza A virus [6] = assay: Antiviral activity against Influenza A virus A/PR/8/34 (H1N1) infected in HEK293T-Gluc cells pretreated for 2 hrs followed by viral infection and measured after 24 hrs by Gaussia luciferase reporter gene assay; type: functional, organism-based; conditions: A/Puerto Rico/8/1934(H1N1), HEK-293T; summary of the method: as §1
Influenza A virus [7] = assay: Antiviral activity against Influenza A virus A/WSN/33(H1N1)) infected in A549 cells assessed as inhibition of virus replication at early stage at 2.5 uM after 2 to 4 hrs post infection by time of addition assay; type: functional, organism-based; conditions: A/WSN/1933(H1N1), time 2-4 hrs
Summary of the method: (§2)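 For time-of-addition, A549 cells were inoculated with single-cycle A/WSN/33 (H1N1) virus at MOI 0.2, and compound was added at 2.5 μM. Viral yield was measured as Gluc activity at 11 h post-infection. DMSO served as negative control and ribavirin (30 μM) as positive control.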

Influenza A virus [8] = assay: Antiviral activity against Influenza A virus A/WSN/33(H1N1)) infected in A549 cells assessed as reduction in viral yield at 2.5 uM preincubated before viral infection by time of addition assay; type: functional, organism-based; conditions: A/WSN/1933(H1N1); summary of the method: as §2
Influenza A virus [9] = assay: Antiviral activity against Influenza A virus A/WSN/33(H1N1) infected in HEK293T cells co-transfected with NP/PA/PB1/PB2/pol-LUC/SV40-Renilla assessed as inhibition of viral RNA transcription and replication after 24 hrs by mini-genome replicon system based luciferase assay; type: functional, organism-based; conditions: A/WSN/1933(H1N1), dose 1.25-2.5 µM
Summary of the method: (§3)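 In the mini-genome replicon assay, HEK293T cells were transfected with pCAGGS plasmids encoding PB2, PB1, PA and NP, plus pol-LUC and SV40-Renilla, with or without compound (1.25 or 2.5 μM). Firefly and Renilla luciferase were measured 24 h post-transfection and compared against negative control (p<0.01 threshold).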

Influenza A virus [10] = assay: Antiviral activity against Influenza A virus A/WSN/33(H1N1) infected in HEK293T cells co-transfected with NP/PA/PB1/PB2/pol-LUC/SV40-Renilla assessed as inhibition of viral RNA transcription and replication at 2.5 uM after 24 hrs by mini-genome replicon system based luciferase assay; type: functional, A/WSN/1933(H1N1); set-up: scale not given: the % may be the effect or the level left; summary of the method: as §3
[11] = Elimination rate constant in Sprague-Dawley rat at 1.25 mg/kg, iv measured up to 24 hrs by HPLC analysis; type: ADME, organism-based; conditions: in vivo
Summary of the method: (§4)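 Male Sprague-Dawley rats (n = 3 per route) received a single intravenous dose (1.25 mg/kg) or a single oral dose (25 mg/kg). Plasma concentrations were followed over time, and PK parameters were derived from them. Values are reported as mean ± deviation.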

[12] = Elimination rate constant in Sprague-Dawley rat at 25 mg/kg, po measured up to 24 hrs by HPLC analysis; type: ADME, organism-based; conditions: in vivo; summary of the method: as §4
[13] = Half life in Sprague-Dawley rat at 1.25 mg/kg, iv measured up to 24 hrs by HPLC analysis; type: ADME, organism-based; conditions: in vivo; summary of the method: as §4
[14] = Half life in Sprague-Dawley rat at 25 mg/kg, po measured up to 24 hrs by HPLC analysis; type: ADME, organism-based; conditions: in vivo; summary of the method: as §4
[15] = Tmax in Sprague-Dawley rat at 25 mg/kg, po measured up to 24 hrs by HPLC analysis; type: ADME, organism-based; conditions: in vivo; summary of the method: as §4
[16] = Cmax in Sprague-Dawley rat at 1.25 mg/kg, iv measured up to 24 hrs by HPLC analysis; type: ADME, organism-based; set-up: route intravenous, dose 1.25 mg/kg, time <=24; conditions: in vivo; summary of the method: as §4
[17] = Cmax in Sprague-Dawley rat at 25 mg/kg, po measured up to 24 hrs by HPLC analysis; type: ADME, organism-based; set-up: route oral, dose 25 mg/kg, time <=24; conditions: in vivo; summary of the method: as §4
[18] = Initial plasma concentration in Sprague-Dawley rat at 1.25 mg/kg, iv measured up to 24 hrs by HPLC analysis; type: ADME, organism-based; summary of the method: as §4
[19] = AUC (0 to t) in Sprague-Dawley rat at 1.25 mg/kg, iv measured up to 24 hrs by HPLC analysis; type: ADME, organism-based; set-up: route intravenous, dose 1.25 mg/kg, time <=24; conditions: in vivo; summary of the method: as §4
[20] = AUC (0 to t) in Sprague-Dawley rat at 25 mg/kg, po measured up to 24 hrs by HPLC analysis; type: ADME, organism-based; set-up: route oral, dose 25 mg/kg, time <=24; conditions: in vivo; summary of the method: as §4
[21] = AUC (0 to infinity) in Sprague-Dawley rat at 1.25 mg/kg, iv measured up to 24 hrs by HPLC analysis; type: ADME, organism-based; set-up: route intravenous, dose 1.25 mg/kg, time <=24; conditions: in vivo; summary of the method: as §4
[22] = AUC (0 to infinity) in Sprague-Dawley rat at 25 mg/kg, po measured up to 24 hrs by HPLC analysis; type: ADME, organism-based; set-up: route oral, dose 25 mg/kg, time <=24; conditions: in vivo; summary of the method: as §4
[23] = AUMC (0 to t) in Sprague-Dawley rat at 1.25 mg/kg, iv measured up to 24 hrs by HPLC analysis; type: ADME, organism-based; conditions: in vivo; summary of the method: as §4
[24] = AUMC (0 to t) in Sprague-Dawley rat at 25 mg/kg, po measured up to 24 hrs by HPLC analysis; type: ADME, organism-based; conditions: in vivo; summary of the method: as §4
[25] = AUMC (0 to infinity) in Sprague-Dawley rat at 1.25 mg/kg, iv measured up to 24 hrs by HPLC analysis; type: ADME, organism-based; conditions: in vivo; summary of the method: as §4
[26] = AUMC (0 to infinity) in Sprague-Dawley rat at 25 mg/kg, po measured up to 24 hrs by HPLC analysis; type: ADME, organism-based; conditions: in vivo; summary of the method: as §4
[27] = Clearance in Sprague-Dawley rat at 1.25 mg/kg, iv measured up to 24 hrs by HPLC analysis; type: ADME, organism-based; conditions: in vivo; summary of the method: as §4
[28] = Mean residence time in Sprague-Dawley rat at 1.25 mg/kg, iv measured up to 24 hrs by HPLC analysis; type: ADME, organism-based; conditions: in vivo; summary of the method: as §4
[29] = Mean residence time in Sprague-Dawley rat at 25 mg/kg, po measured up to 24 hrs by HPLC analysis; type: ADME, organism-based; conditions: in vivo; summary of the method: as §4
[30] = Volume of distribution at steady state in Sprague-Dawley rat at 1.25 mg/kg, iv measured up to 24 hrs by HPLC analysis; type: ADME, organism-based; conditions: in vivo, read-out: Vdss; summary of the method: as §4
[31] = Oral bioavailability in Sprague-Dawley rat at 25 mg/kg measured up to 24 hrs by HPLC analysis; type: ADME, organism-based; conditions: in vivo; summary of the method: as §4

O=C(COc1cccc2ccccc12)Nc1ccc(F)cc1
inhibition at 10 µM (Influenza A virus [1]): 78% | IC50 (Influenza A virus [2]): 5.22 µM | CC50 at 48 h [3]: > 100 µM | selectivity ratio [4]: > 19.1

O=C(CNc1nc(N2CCCC2)nc2ccccc12)Nc1ccc2ccccc2c1
CC50 at 48 h [5]: 4.77 µM | inhibition at 10 µM (Influenza A virus [1]): 99.8% | IC50 (Influenza A virus [2]): 1.29 µM | CC50 at 48 h [3]: 59.9 µM | selectivity ratio [4]: 46.5 | IC50 (Influenza A virus [6]): 0.63 µM | Activity (Influenza A virus [7]): Active | Activity (Influenza A virus [8]): inactive | Activity (Influenza A virus [9]): Dose-dependent effect | Activity (Influenza A virus [10]): 80% | k el at 24 h [11]: 0.000286 s⁻¹ | k el at 24 h [12]: 8.89e-05 s⁻¹ | half-life [13]: 40.8 min | half-life [14]: 135 min | Tmax [15]: 19.8 min | Cmax [16]: 58 ng/mL | Cmax [17]: 78.6 ng/mL | C0 at 24 h [18]: 80.8 ng/mL | AUC(0-t) at 24 h [19]: 34.9 ng·h/mL | AUC(0-t) at 24 h [20]: 157 ng·h/mL | AUC(0-inf) [21]: 39.2 ng·h/mL | AUC(0-inf) [22]: 183 ng·h/mL | AUMCt [23]: 18 hr.hr.ng/ml | AUMCt [24]: 313 hr.hr.ng/ml | AUMC [25]: 30.6 hr.hr.ng/ml | AUMC [26]: 553 hr.hr.ng/ml | clearance [27]: 557 mL/min/kg | MRT [28]: 47.4 min | MRT [29]: 191 min | Vd [30]: 26.6 L/kg | bioavailability [31]: 22.5%

O=C(CNc1nc(N2CCc3ccccc3C2)nc2ccccc12)Nc1ccc2ccccc2c1
IC50 (Influenza A virus [2]): 3.43 µM | CC50 at 48 h [3]: > 100 µM | selectivity ratio [4]: > 29.1

O=C(CNc1nc(N2CCc3ccccc3C2)nc2ccccc12)Nc1ccccc1
CC50 at 48 h [5]: 10.7 µM | inhibition at 10 µM (Influenza A virus [1]): 98.2% | IC50 (Influenza A virus [2]): 3.88 µM | CC50 at 48 h [3]: 36.6 µM | selectivity ratio [4]: 9.44 | IC50 (Influenza A virus [6]): 0.41 µM

CCOc1ccc(NC(=O)CSc2c[nH]c3ccc(Br)cc23)cc1
CC50 at 48 h [5]: 71.4 µM | inhibition at 10 µM (Influenza A virus [1]): 90.2% | IC50 (Influenza A virus [2]): 4.18 µM | CC50 at 48 h [3]: 44 µM | selectivity ratio [4]: 10.5 | IC50 (Influenza A virus [6]): 0.33 µM

NC(=O)c1ncn([C@@H]2O[C@H](CO)[C@@H](O)[C@H]2O)n1 [RIBAVIRIN]
CC50 at 48 h [3]: > 100 µM | selectivity ratio [4]: > 6.51

CN1CCN(c2nc(NCC(=O)NCc3ccccc3)c3ccccc3n2)CC1
IC50 (Influenza A virus [2]): 11.5 µM | CC50 at 48 h [3]: > 100 µM | selectivity ratio [4]: > 8.72

O=C(CNc1nc(N2CCc3ccccc3C2)nc2ccccc12)NCc1ccccc1
CC50 at 48 h [5]: 12.8 µM | IC50 (Influenza A virus [2]): 6.84 µM | CC50 at 48 h [3]: 29.4 µM | selectivity ratio [4]: 4.3 | IC50 (Influenza A virus [6]): 0.12 µM
